Assay results from ChEMBL document CHEMBL4406821, “Novel dual inhibitors targeting CDK4 and VEGFR2 synergistically suppressed cancer progression and angiogenesis” (Eur J Med Chem, 2019).
pIC50: −log10 of the molar value. Values belong to the molecule of their own block, whether it stands above or below them.

Tests used:
[1] = target: Vascular endothelial growth factor receptor 2 (Homo sapiens, UniProt P35968); test: Inhibition of recombinant human VEGFR2 (790 to end residues) using myelin ba as substrate at 1 uM incubated for 40 mins by [gamma-33P]-ATP based radiometric assay relative to control
Method in brief: (§1)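 Kinase panel profiling at 1 μM performed by Eurofins KinaseProfiler; percent inhibition reported as mean of two independent experiments.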

HeLa = test: Antiproliferative activity against human HeLa cells assessed as reduction in cell viability measured after 72 hrs by CCK8 assay; type: functional, cell-based
Method in brief: (§2)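 Cells were seeded at 3×10³ cells/well and exposed to a range of concentrations or vehicle for 72 h. Viability was read by CCK-8 at 450 nm, with DMSO as blank and five replicates per sample. IC50 was calculated from the dose-response.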

[2] = target: CDK4/Cyclin D3 (Homo sapiens) (UniProt P11802+P30281); test: Inhibition of recombinant full length human CDK4/Cyclin D3 using Rb-fragmen as substrate at 1 uM incubated for 40 mins by [gamma-33P]-ATP based radiometric assay relative to control; type: protein-complex assay; method in brief: as §1
T47D = test: Antiproliferative activity against human T47D cells assessed as reduction in cell viability measured after 72 hrs by CCK8 assay; type: functional, cell-based; method in brief: as §2

Vascular endothelial growth factor receptor 2, sequence (P35968 whole entry): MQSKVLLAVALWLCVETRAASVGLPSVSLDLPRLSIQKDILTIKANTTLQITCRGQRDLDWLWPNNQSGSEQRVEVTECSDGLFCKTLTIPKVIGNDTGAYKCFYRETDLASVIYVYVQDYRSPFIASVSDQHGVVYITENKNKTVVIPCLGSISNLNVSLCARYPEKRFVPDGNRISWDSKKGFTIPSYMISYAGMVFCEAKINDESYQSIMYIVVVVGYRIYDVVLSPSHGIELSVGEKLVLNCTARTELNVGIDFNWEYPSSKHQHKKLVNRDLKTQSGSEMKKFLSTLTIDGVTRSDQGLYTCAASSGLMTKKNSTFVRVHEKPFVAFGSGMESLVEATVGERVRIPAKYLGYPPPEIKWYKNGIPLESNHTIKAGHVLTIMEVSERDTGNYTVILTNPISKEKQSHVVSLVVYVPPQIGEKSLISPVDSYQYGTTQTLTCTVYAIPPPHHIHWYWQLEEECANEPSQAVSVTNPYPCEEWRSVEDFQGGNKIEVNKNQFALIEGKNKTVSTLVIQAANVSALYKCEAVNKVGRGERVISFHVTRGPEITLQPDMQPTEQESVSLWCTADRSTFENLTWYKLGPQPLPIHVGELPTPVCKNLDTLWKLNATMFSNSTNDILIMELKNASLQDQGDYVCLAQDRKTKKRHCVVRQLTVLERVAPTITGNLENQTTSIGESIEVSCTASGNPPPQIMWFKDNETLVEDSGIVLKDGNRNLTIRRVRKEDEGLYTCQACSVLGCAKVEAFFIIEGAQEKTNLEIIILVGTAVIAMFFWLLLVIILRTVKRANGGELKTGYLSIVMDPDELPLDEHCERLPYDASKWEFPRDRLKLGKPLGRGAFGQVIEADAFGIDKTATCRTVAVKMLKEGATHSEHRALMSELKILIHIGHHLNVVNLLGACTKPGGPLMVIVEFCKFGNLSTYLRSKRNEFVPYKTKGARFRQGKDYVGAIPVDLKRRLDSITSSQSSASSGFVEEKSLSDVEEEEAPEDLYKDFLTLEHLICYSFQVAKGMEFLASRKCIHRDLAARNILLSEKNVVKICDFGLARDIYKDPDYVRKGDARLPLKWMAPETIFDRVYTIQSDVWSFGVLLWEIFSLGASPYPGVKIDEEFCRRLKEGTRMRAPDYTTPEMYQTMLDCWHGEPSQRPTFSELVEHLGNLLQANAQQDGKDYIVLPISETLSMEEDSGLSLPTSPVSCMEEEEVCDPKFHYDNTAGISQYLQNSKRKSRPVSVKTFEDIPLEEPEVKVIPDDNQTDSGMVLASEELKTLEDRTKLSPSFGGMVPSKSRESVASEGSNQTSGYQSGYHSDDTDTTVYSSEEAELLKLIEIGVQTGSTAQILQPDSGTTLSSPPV

Structure (SMILES): Cc1ccc(NC(=O)C2(C(=O)Nc3ccc(Nc4ncc(F)c(-c5ccc6nnn(C(C)C)c6c5)n4)cc3)CC2)cc1
inhibition [1]: 78%
inhibition [2]: 81%

Structure (SMILES): Cc1cccc(NC(=O)C2(C(=O)Nc3ccc(Nc4ncc(F)c(-c5ccc6nnn(C(C)C)c6c5)n4)cc3)CC2)c1
inhibition [1]: 73%
inhibition [2]: 75%

Structure (SMILES): CC(C)n1nnc2ccc(-c3nc(Nc4ccc(NC(=O)C5(C(=O)Nc6cccc(F)c6)CC5)cc4)ncc3F)cc21
inhibition [1]: 69%
inhibition [2]: 79%

Structure (SMILES): CC(C)n1nnc2ccc(-c3nc(Nc4ccc(NC(=O)C5(C(=O)Nc6ccc(Cl)c(C(F)(F)F)c6)CC5)cc4)ncc3F)cc21
inhibition [1]: 41%
inhibition [2]: 8%

Structure (SMILES): CC(C)n1nnc2ccc(-c3nc(Nc4ccc(NC(=O)C5(C(=O)Nc6cccc(C(F)(F)F)c6)CC5)cc4)ncc3F)cc21
inhibition [1]: 46%
inhibition [2]: 13%

Structure (SMILES): CN(C)C(=O)c1cc2cnc(Nc3ccc(NC(=O)C4(C(=O)Nc5ccc(F)cc5)CC4)cc3)nc2n1C1CCCC1
inhibition [1]: 0%

Structure (SMILES): Cc1nc2c(F)cc(-c3nc(Nc4ccc(CNC(=O)C5(C(=O)Nc6ccc(C(F)(F)F)cc6)CC5)cc4)ncc3F)cc2n1C(C)C
inhibition [1]: 74%
inhibition [2]: 37%

Structure (SMILES): CC(C)n1nnc2ccc(-c3nc(Nc4ccc(NC(=O)C5(C(=O)Nc6cccc(Br)c6)CC5)cc4)ncc3F)cc21
inhibition [1]: 55%
inhibition [2]: 34%

Structure (SMILES): CC(C)n1nnc2ccc(-c3nc(Nc4ccc(NC(=O)C5(C(=O)Nc6ccc(Cl)cc6)CC5)cc4)ncc3F)cc21
inhibition [1]: 59%
inhibition [2]: 21%

Structure (SMILES): CC(C)n1nnc2ccc(-c3nc(Nc4ccc(NC(=O)C5(C(=O)Nc6ccc(F)cc6)CC5)cc4)ncc3F)cc21
inhibition [1]: 84%
inhibition [2]: 69%

Structure (SMILES): CC(C)n1nnc2ccc(-c3nc(Nc4ccc(NC(=O)C5(C(=O)Nc6ccc(Br)cc6)CC5)cc4)ncc3F)cc21
inhibition [1]: 52%
inhibition [2]: 24%

Structure (SMILES): CC(C)n1nnc2ccc(-c3nc(Nc4ccc(NC(=O)C5(C(=O)Nc6ccc(C(F)(F)F)cc6)CC5)cc4)ncc3F)cc21
inhibition [1]: 56%
inhibition [2]: 31%

Structure (SMILES): CC(C)n1nnc2ccc(-c3nc(Nc4ccc(NC(=O)C5(C(=O)Nc6cccc(Cl)c6)CC5)cc4)ncc3F)cc21
inhibition [1]: 60%
inhibition [2]: 50%

The next lines start with the values.

inhibition [1]: 91%
pIC50 (HeLa): 6.22
inhibition [2]: 90%
pIC50 (T47D): 6.92
Structure (SMILES): Cc1nc2c(F)cc(-c3nc(Nc4ccc(NC(=O)C5(C(=O)Nc6ccc(Br)cc6)CC5)cc4)ncc3F)cc2n1C(C)C

inhibition [1]: 57%
inhibition [2]: 51%
Structure (SMILES): Cc1nc2c(F)cc(-c3nc(Nc4ccc(CNC(=O)C5(C(=O)Nc6ccc(Cl)c(C(F)(F)F)c6)CC5)cc4)ncc3F)cc2n1C(C)C

inhibition [1]: 90%
inhibition [2]: 83%
Structure (SMILES): Cc1nc2c(F)cc(-c3nc(Nc4ccc(NC(=O)C5(C(=O)Nc6cccc(Br)c6)CC5)cc4)ncc3F)cc2n1C(C)C

inhibition [1]: 90%
inhibition [2]: 74%
Structure (SMILES): Cc1nc2c(F)cc(-c3nc(Nc4ccc(NC(=O)C5(C(=O)Nc6cccc(Cl)c6)CC5)cc4)ncc3F)cc2n1C(C)C

inhibition [1]: 90%
pIC50 (HeLa): 6.48
inhibition [2]: 93%
pIC50 (T47D): 6.96
Structure (SMILES): Cc1nc2c(F)cc(-c3nc(Nc4ccc(CNC(=O)C5(C(=O)Nc6ccc(Br)cc6)CC5)cc4)ncc3F)cc2n1C(C)C

inhibition [1]: 91%
pIC50 (HeLa): 6.72
inhibition [2]: 98%
pIC50 (T47D): 7.59
Structure (SMILES): Cc1nc2c(F)cc(-c3nc(Nc4ccc(NC(=O)C5(C(=O)Nc6ccc(F)cc6)CC5)cc4)ncc3F)cc2n1C(C)C

inhibition [1]: 95%
pIC50 (HeLa): 6.75
inhibition [2]: 97%
pIC50 (T47D): 6.69
Structure (SMILES): Cc1cccc(NC(=O)C2(C(=O)Nc3ccc(Nc4ncc(F)c(-c5cc(F)c6nc(C)n(C(C)C)c6c5)n4)cc3)CC2)c1

inhibition [1]: 80%
inhibition [2]: 74%
Structure (SMILES): Cc1nc2c(F)cc(-c3nc(Nc4ccc(NC(=O)C5(C(=O)Nc6ccc(C(F)(F)F)cc6)CC5)cc4)ncc3F)cc2n1C(C)C

inhibition [1]: 80%
inhibition [2]: 31%
Structure (SMILES): Cc1nc2c(F)cc(-c3nc(Nc4ccc(NC(=O)C5(C(=O)Nc6cccc(C(F)(F)F)c6)CC5)cc4)ncc3F)cc2n1C(C)C

inhibition [1]: 95%
pIC50 (HeLa): 6.60
inhibition [2]: 97%
pIC50 (T47D): 6.11
Structure (SMILES): Cc1ccc(NC(=O)C2(C(=O)NCc3ccc(Nc4ncc(F)c(-c5cc(F)c6nc(C)n(C(C)C)c6c5)n4)cc3)CC2)cc1

inhibition [1]: 74%
inhibition [2]: 76%
Structure (SMILES): Cc1nc2c(F)cc(-c3nc(Nc4ccc(NC(=O)C5(C(=O)Nc6ccc(Cl)cc6)CC5)cc4)ncc3F)cc2n1C(C)C

inhibition [1]: 90%
pIC50 (HeLa): 6.98
inhibition [2]: 96%
pIC50 (T47D): 7.53
Structure (SMILES): Cc1nc2c(F)cc(-c3nc(Nc4ccc(NC(=O)C5(C(=O)Nc6cccc(F)c6)CC5)cc4)ncc3F)cc2n1C(C)C

inhibition [1]: 91%
inhibition [2]: 88%
Structure (SMILES): Cc1nc2c(F)cc(-c3nc(Nc4ccc(CNC(=O)C5(C(=O)Nc6ccc(Cl)cc6)CC5)cc4)ncc3F)cc2n1C(C)C

inhibition [1]: 68%
inhibition [2]: 34%
Structure (SMILES): Cc1nc2c(F)cc(-c3nc(Nc4ccc(NC(=O)C5(C(=O)Nc6ccc(Cl)c(C(F)(F)F)c6)CC5)cc4)ncc3F)cc2n1C(C)C
